High-throughput results as filed in PubChem.
PLC-gamma1 inh: blocks human PLC-gamma1 enzyme activity. P19174. purified PLC-gamma1, fluorogenic substrate, fluorescence. inhibition, % at 12.2 µM. 370,000 compounds, 0.84% hits. AID 720700; in the data active = inhibition above about 9.5%
PLCb3 inh: inhibitors of human phospholipase C beta3; Q01970; Purified PLC-beta3, fluorogenic substrate, fluorescence; inhibition, % at 12.2 µM; 370,000 compounds, 0.18% hits; in the data active = inhibition above about 11%;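 also: 0% = median of compound wells on plate and 100% = full blocker control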
ADAM10 inh: inhibitors of human ADAM10 | O14672 | recombinant ADAM10, EDANS/DABCYL FRET peptide cleavage, 3 h | inhibition, % at 7 µM | 370,000 compounds, 0.62% hits | AID 720582;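 active = inhibition above a per-campaign cutoff equal to the mean of compounds falling between control-based bounds plus 3 SD, cut at about 20% in these data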;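 also: 0% = DMSO wells while the 100% control is not disclosed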
Target sequence (O14672 214-748 limits assumed): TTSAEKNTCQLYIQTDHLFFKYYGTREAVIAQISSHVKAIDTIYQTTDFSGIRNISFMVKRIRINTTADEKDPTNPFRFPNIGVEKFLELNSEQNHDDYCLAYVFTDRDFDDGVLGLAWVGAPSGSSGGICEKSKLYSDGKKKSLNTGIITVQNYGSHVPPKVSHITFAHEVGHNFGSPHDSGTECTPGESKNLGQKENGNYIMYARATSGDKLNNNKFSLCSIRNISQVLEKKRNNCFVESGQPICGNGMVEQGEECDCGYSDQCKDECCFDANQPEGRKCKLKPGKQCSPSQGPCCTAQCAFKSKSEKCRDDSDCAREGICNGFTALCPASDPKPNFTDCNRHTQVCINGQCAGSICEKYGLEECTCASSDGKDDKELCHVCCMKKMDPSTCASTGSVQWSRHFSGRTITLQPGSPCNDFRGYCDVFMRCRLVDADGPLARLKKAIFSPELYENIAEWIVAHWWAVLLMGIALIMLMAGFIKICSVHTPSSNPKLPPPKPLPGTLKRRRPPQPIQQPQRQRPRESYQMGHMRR
ADAM17 inh: inhibits human ADAM17; 370,000 compounds, 0.83% hits; P78536; AID 720648; recombinant ADAM17, EDANS/DABCYL FRET peptide cleavage; inhibition, % at 6.95 µM;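 active = inhibition above the mean of compounds lying between control limits plus 3 SD, set per campaign, cut at about 8.5% in these data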;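 also: 0% = DMSO-only wells as the low control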
DDE Tn6 FP inh: inhibitors of Tn6 peptide binding to human fibrin DD(E). inhibition, % at 8.3 µM. Fibrin DD(E) TRITC-Tn6 fluorescence polarization displacement. P02675. 370,000 compounds, 0.21% hits;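 active = inhibition above a per-campaign cutoff: mean of compounds within control limits plus 3 SD, cut at about 15% in these data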;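 also: 0% = median of all compound wells on the plate and 100% = blocking peptide control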
Tn7 DDE FP: disrupts Tn7 cyclic peptide binding to fibrin D-Dimer-E complex; 370,000 compounds, 0.13% hits; inhibition, % at 8.3 µM; FP displacement of FITC-Tn7 peptide from fibrin DD(E); 0% = median of compound wells per plate; P02675; AID 720508;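 active = inhibition above the mean of compounds falling within the control limits plus 3 SD of them, cut at about 14% in these data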;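 also: 0% = plate median of compound wells and 100% = 10 µM Aha-Tn7 peptide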
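system = human fibrin DD(E) protein | quantity = DD(E) 2 µM final | medium = Tris/NaCl/CaCl2 buffer, pH 7.8 | also added = labelled Tn7 tracer, 0.1 µM | compound dosing = single point at 8.3 µM | timing = compound with protein 10 min, then 3 h after probe, room temperature | signal = FP measurement | benchmarks = Aha-Tn7 high control | repeats = one replicate per compound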
ADAM10 counter: ADAM10 inhibition, counter-screen for ADAM17 exosite hits; shares compounds with ADAM17 inh; recombinant ADAM10, EDANS/DABCYL FRET peptide cleavage, 3 h; inhibition, % at 6.95 µM; 2,900 compounds, 47% hits;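 active = mean inhibition over the triplicate runs exceeds the activity threshold set in the earlier primary screen, cut at about 20% in these data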;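 also: 0% = DMSO wells and 100% = marimastat wells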
ADAM17 confirm: confirmation of inhibitors of human ADAM17; shares compounds with ADAM17 inh; recombinant ADAM17, EDANS/DABCYL QFRET peptide cleavage; inhibition, % at 6.95 µM; 2,900 compounds, 65% hits;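 active = mean inhibition across replicates above the hit cutoff set in the primary screen, cut at about 8.5% in these data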;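 also: 0% = DMSO wells and 100% = marimastat wells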
* hit, by the source's call; i = inactive; . = not tested or not shown. In the library only some 2.3% were active in any assay of this set; here they are far more common.

SMILES	PLC-gamma1 inh	PLCb3 inh	ADAM10 inh	ADAM17 inh	DDE Tn6 FP inh	Tn7 DDE FP	ADAM10 counter	ADAM17 confirm
CCCCCCOc1ccc(N2C(=O)CC(S/C(N)=N/N=C(\C)c3cccs3)C2=O)cc1 (centres undefined)	-5	0	6	-4	0	3	.	.
COC(=O)[C@]12C[C@H](CC(=O)NCc3ccc(C)o3)C(=O)N(Cc3cccc4ccccc34)C1=C[C@H](C(C)C)O[C@@H]2C1CC1	5	1	19	11*	4	-7	9	8.9*
COc1ccc(C2c3c(-c4ccccc4O)n[nH]c3C(=O)N2Cc2ccco2)cc1OC (centres undefined)	0	-6	5	2	1	8	.	.
O=C(NCc1ccccc1)c1cccc(COc2ccc(Cl)cc2)c1	-2	0	12	3	1	-6	.	.
COc1cccc(NC(=O)c2ccccc2-c2nc(-c3cccc(C)c3)no2)c1	-2	2	25*	9.6*	2	9	26*	15*
O=C(/C=C/c1cccc([N+](=O)[O-])c1)NCCSCc1ccccc1Cl	3	7	19	8.9*	-6	-13	27*	14*
Cn1cc([N+](=O)[O-])c(C(=O)Nc2cc(Oc3ccccc3)cc([N+](=O)[O-])c2)n1	0	-1	4	1	6	1	.	.
O=C(c1cn(Cc2ccccc2)nc1-c1ccc(Cl)cc1)N1CCN(c2ccccn2)CC1	3	-5	0	9.5*	-4	1	16	6
CC(c1ccccc1)N1CC[C@H]2C=CC[C@@H](C(=O)Nc3ccc(F)c(F)c3)[C@H]2C1=O (some centres undefined)	-1	5	-3	-3	0	10	.	.
CCN(c1ccc(OC)cc1)S(=O)(=O)c1nnc(NC(=O)C2CCCCC2)s1	2	6	5	10*	-4	-4	-2	-1
COC(=O)C1=C(C)N(Cc2ccc(C(F)(F)F)cc2)C(=NCc2cccc(C(F)(F)F)c2)NC1c1ccccc1C(F)(F)F (centres undefined)	-2	8	-1	0	7	7	.	.
Cc1cc(NC(=O)CSCC(=O)N(c2cccc(Cl)c2)C(C(=O)NC2CCCCC2)c2ccc(O)c(O)c2)no1 (centres undefined)	8	5	8	9.5*	6	-3	-2	5
CCOc1cc(/C=N/NC(=O)c2ccc3c(c2)OCCO3)cc(Br)c1O	-474	i	-6	23*	-13	2	-19	1
COc1ccccc1NC(=O)Nc1nc(CC(=O)N2CCN(c3ccc(F)cc3)CC2)cs1	2	-6	5	9.8*	-4	-3	24*	16*
O=c1c2ccccc2n(Cc2ccccc2)n1[C@@H](Cc1ccccc1)Cn1cc(-c2ccc(-c3ccccc3)cc2)nn1	-1	0	-12	-2	1	-8	.	.
Cc1ccc(Nc2nc(N)c([N+](=O)[O-])c(NCc3ccco3)n2)cc1	3	2	9	3	-3	3	.	.
CCCCC(=O)NC(c1cccc([N+](=O)[O-])c1)c1ccc2cccnc2c1O (centres undefined)	2	-4	18	9.6*	0	5	25*	17*
CCc1cc(/C(Cc2ccc3ccccc3n2)=N\O)c(O)cc1O	0	1	15	9.2*	-2	3	30*	22*
COc1ccc(C(=O)Nc2ccc(S(=O)(=O)N3CCc4ccccc43)cc2)cc1	4	1	19	9.2*	-6	4	21*	15*
Cc1cccc(N2CCN(C(=O)c3ccc(CS(=O)Cc4ccc(Cl)cc4)o3)CC2)c1C (centres undefined)	3	-10	19	11*	6	-10	18	12*
C=CC[C@H](CC(=O)N[C@H](CO)Cc1ccccc1)C(=O)N[C@H](COC(=O)[C@H](CC=C)CC(=O)OC(C)(C)C)Cc1c[nH]c2ccccc12	-1	3	18	11*	1	-2	26*	13*
CN(Cc1ccccc1F)C(=O)C1CCC(CNS(=O)(=O)c2cccc3cccnc23)CC1 (centres undefined)	-2	-5	-14	-1	7	5	.	.
O=C(NCC1CCCO1)c1ccc(Oc2ccc([N+](=O)[O-])cc2)cc1 (centres undefined)	3	-2	6	1	4	-1	.	.
Cc1cccc(-c2cccc3c4c([nH]c23)[C@@H]2C[C@H](N(C)C(=O)OCc3ccccc3)[C@H]([C@H](C)O)CN2CC4)c1	-176	-243	-60	-14	-1	0	.	.
CCC(NC(=O)c1ccc2c(ccn2Cc2cccc(-c3ccc(C(=O)O)cc3)c2)c1)c1ccccc1 (centres undefined)	5	-5	11	-3	-5	-8	.	.
SMILES	PLC-gamma1 inh	PLCb3 inh	ADAM10 inh	ADAM17 inh	DDE Tn6 FP inh	Tn7 DDE FP	ADAM10 counter	ADAM17 confirm
CCn1c(-c2ccccc2Cl)nn(CC(=O)Nc2cc(Cl)ccc2Cl)c1=S	1	1	7	12*	0	1	5	5
Cc1cc(C)cc(N=Cc2ccc([N+](=O)[O-])s2)c1	0	1	-3	-3	-11	0	.	.
CCN(CC)S(=O)(=O)c1cc(NC(=O)C(C)N2CCc3ccccc32)ccc1C (centres undefined)	1	3	18	10*	0	7	10	7
CCCc1cc(C(=O)N2CCN(c3ccc(C(F)(F)F)cn3)CC2)sc1C	5	-6	16	12*	-4	-2	21*	14*
CN(C)[C@H]1CCN(c2cccc3c2S(=O)(=O)N(C2CC2)CCCO3)C1	0	-1	-2	-2	-9	-4	.	.
[O-]C1=N/[N+](=C/c2ccccc2)CC1	3	-5	-4	-4	-2	-1	.	.
COc1ccc([C@H]2OC(=O)C[C@@H]2C(=O)N2CCCCC2)cc1OC	0	0	-1	-2	0	-2	.	.
Cc1ccc(S(=O)(=O)N2CCC(c3nc4ccccc4o3)CC2)s1	7	4	8	6	-5	-8	.	.
O=c1cc(O)c2ccc(O)cc2o1	-7	-13	-37	-11	2	6	.	.
O=C(c1ccc(COCC(F)(F)F)o1)N1CCCCCC1	2	7	9	11*	1	-5	-4	-2
COc1ccccc1NS(=O)(=O)c1ccc(-c2cnc(C3CC3)o2)cc1	-3	-10	3	-1	6	-4	.	.
